The record followed here is article PMC11966317 (ACS Omega, 2025).

Series [1] concerns heart, liver, spleen, lungs, and kidneys. In words: HE staining of major organs after treatment. The settings on record: kidneys after 10 mg/kg every 3 days, five doses. The class given is in vivo, NOD/SCID mice.
The next series relates to CHO-hPD-L1 tumors. Description: Tumor volume and body weight during treatment. The class given is in vivo, NOD/SCID mice. The settings on record: 10 mg/kg every 3 days, five doses, monitored every 3 days. A digest of the protocol:
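Mice bearing CHO-hPD-L1 tumours were randomised to PBS or the anti-PD-L1 antibody (n = 3 each). Either was given at 10 mg/kg via the tail vein every 3 days, five doses over a 14-day cycle. Tumour volume and body weight were recorded. Endpoint was tumour volume >1500 mm3 or maximum diameter >20 mm.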

For the substance “Atezolizumab: anti-PD-L1 monoclonal antibody”, in series [1], the “histopathology of major organs (HE staining)” value is given as “No histopathological abnormalities”. Moreover, the “body weight versus PBS group” value with CHO-hPD-L1 tumors was “no notable differences in body weight”.
